Reference: ChEMBL document CHEMBL5108003, “Identification of 2-hydroxybenzoic acid derivatives as selective SIRT5 inhibitors” (Eur J Med Chem, 2022)

Target: T1, NAD-dependent protein deacylase sirtuin-5, mitochondrial (Homo sapiens, UniProt Q9NXA8)
Test: Inhibition of human SIRT5 using fluorogenic substrate preincubated for 1 hr in presence of NAD followed by substrate addition and measured after 15 to 30 mins by trypsin-coupled fluorescence plate reader analysis
Target sequence in this assay (Q9NXA8 whole entry): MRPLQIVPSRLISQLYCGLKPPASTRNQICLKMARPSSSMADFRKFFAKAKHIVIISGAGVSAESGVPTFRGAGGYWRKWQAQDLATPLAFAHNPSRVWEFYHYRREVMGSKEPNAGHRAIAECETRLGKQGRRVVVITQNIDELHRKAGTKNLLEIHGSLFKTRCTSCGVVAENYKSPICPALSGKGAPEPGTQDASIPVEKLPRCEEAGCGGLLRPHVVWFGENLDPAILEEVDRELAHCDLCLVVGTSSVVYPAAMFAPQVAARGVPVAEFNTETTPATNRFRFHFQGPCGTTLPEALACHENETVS

For `O=C(O)c1ccc(NC(=S)Nc2nc(-c3ccc(C(F)(F)F)cc3)cs2)cc1O`, which IC50 is on record?
The IC50 was 24.3 µM.

For `O=C(O)c1ccc(NC(=S)Nc2nc(-c3cccc(C(F)(F)F)c3)cs2)cc1O`, which IC50 is on record?
The IC50 was 26.8 µM.

`CC(=O)Nc1ccc(-c2csc(Nc3ccc(C(=O)O)cc3)n2)cc1` was tested. Which IC50 did it give?
The IC50 was 201 µM.

Which IC50 does the source give for `CCOC(=O)c1ccc(Nc2nc(-c3ccc(NC(C)=O)cc3)cs2)cc1O` here?
Its IC50 is > 400 µM.

Target: T1, NAD-dependent protein deacylase sirtuin-5, mitochondrial
Test: Stabilization of human SIRT5 assessed as change in melting temperature at 100 uM by thermal shift assay
Method in brief: (§1)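 Recombinant wild-type SIRT5 at 0.2 mg/ml final in 20 mM Bis-Tris propane pH 7.5 with 150 mM NaCl. The dye was 0.1 mM 1,8-ANS, and compound was at 100 μM with DMSO as the vehicle reference. Wells were overlaid with silicon oil and heated continuously from 25 °C to 90 °C. Tm came from fluorescence melt curves versus the DMSO control. Each reaction was run in quadruplicate.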
Target sequence in this assay (Q9NXA8 37-310 limits assumed): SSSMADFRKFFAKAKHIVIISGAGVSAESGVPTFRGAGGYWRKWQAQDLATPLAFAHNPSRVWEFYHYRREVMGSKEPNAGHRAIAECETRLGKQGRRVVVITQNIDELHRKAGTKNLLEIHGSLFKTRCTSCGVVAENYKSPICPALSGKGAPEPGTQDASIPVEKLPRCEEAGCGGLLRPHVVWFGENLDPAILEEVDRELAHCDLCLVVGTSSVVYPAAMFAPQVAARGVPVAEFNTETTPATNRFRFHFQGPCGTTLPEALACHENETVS

How did the ΔTm turn out when `CNS(=O)(=O)c1cccc(-c2csc(NC(=S)Nc3ccc(C(=O)O)c(O)c3)n2)c1` was run?
Its ΔTm is 0.8 °C.

Which ΔTm does the source give for `O=C(O)c1ccc(NC(=S)Nc2nc(-c3ccc([N+](=O)[O-])cc3F)cs2)cc1O` here?
Its ΔTm is 1.6 °C.

How did the ΔTm turn out when `O=C(O)c1ccc(NC(=S)Nc2nc(-c3ccc(C(F)(F)F)cc3)cs2)cc1O` was run?
The ΔTm was 1.2 °C.

For `CC(=O)Nc1ccc(-c2csc(Nc3ccc(C(=O)O)c(O)c3)n2)cc1`, which ΔTm is on record?
Its ΔTm is 1.8 °C.

With `O=C(O)c1ccc(NC(=S)Nc2nc(-c3ccccc3F)cs2)cc1O` as the compound, how does the ΔTm read?
The ΔTm was 1 °C.

Which ΔTm does the source give for `O=C(O)c1ccc(NC(=S)Nc2nc(-c3ccc(F)c(S(=O)(=O)NC4CCCC4)c3)cs2)cc1O` here?
The ΔTm was 1.3 °C.

Which ΔTm does the source give for `O=C(O)c1ccc(NC(=S)Nc2nc(-c3ccc(F)cc3)cs2)cc1O` here?
The ΔTm was 1.3 °C.

With `O=C(O)c1ccc(NC(=S)Nc2nc(-c3ccc(F)c(S(=O)(=O)NCc4ccccc4)c3)cs2)cc1O` as the compound, how does the ΔTm read?
Its ΔTm is 1.9 °C.

For `O=C(O)c1ccc(NC(=S)Nc2nc(-c3ccc([N+](=O)[O-])c(S(=O)(=O)NCc4ccccc4)c3)cs2)cc1O`, which ΔTm is on record?
The ΔTm was 1.8 °C.

How did the ΔTm turn out when `O=C(O)c1ccc(NC(=S)Nc2nc(-c3cccc(C(F)(F)F)c3)cs2)cc1O` was run?
The ΔTm was 1.1 °C.

`O=C(O)c1ccc(NC(=S)Nc2nc(-c3ccc(F)c(F)c3)cs2)cc1O` was tested. Which ΔTm did it give?
Its ΔTm is 1.8 °C.

Which ΔTm does the source give for `N#Cc1ccc(-c2csc(NC(=S)Nc3ccc(C(=O)O)c(O)c3)n2)c(F)c1` here?
Its ΔTm is 1.9 °C.

For `COc1ccc(-c2csc(NC(=S)Nc3ccc(C(=O)O)c(O)c3)n2)cc1`, which ΔTm is on record?
Its ΔTm is 0.9 °C.

With `CNS(=O)(=O)c1ccc(-c2csc(NC(=S)Nc3ccc(C(=O)O)c(O)c3)n2)cc1` as the compound, how does the ΔTm read?
The ΔTm was 0.9 °C.

`CC(=O)Nc1ccc(-c2csc(Nc3ccc(C(=O)O)cc3)n2)cc1` was tested. Which ΔTm did it give?
Its ΔTm is 0.53 °C.

For `O=C(O)c1ccc(NC(=S)Nc2nc(-c3ccc(Cl)cc3)cs2)cc1O`, which ΔTm is on record?
The ΔTm was 1.1 °C.

How did the ΔTm turn out when `Cc1ccc(-c2csc(NC(=S)Nc3ccc(C(=O)O)c(O)c3)n2)cc1` was run?
The ΔTm was 1.4 °C.

With `CC(=O)Nc1ccccc1-c1csc(NC(=S)Nc2ccc(C(=O)O)c(O)c2)n1` as the compound, how does the ΔTm read?
Its ΔTm is 0.9 °C.

With `O=C(O)c1ccc(NC(=S)Nc2nc(-c3ccc([N+](=O)[O-])c(F)c3)cs2)cc1O` as the compound, how does the ΔTm read?
Its ΔTm is 1.8 °C.

With `O=C(O)c1ccc(NC(=S)Nc2nc(-c3cccc(F)c3)cs2)cc1O` as the compound, how does the ΔTm read?
The ΔTm was 1.22 °C.

For `O=C(O)c1ccc(NC(=S)Nc2nc(-c3ccc(Br)cc3)cs2)cc1O`, which ΔTm is on record?
The ΔTm was 1.2 °C.

With `O=C(O)c1ccc(NC(=S)Nc2nc(-c3ccc(F)cc3F)cs2)cc1O` as the compound, how does the ΔTm read?
The ΔTm was 1.9 °C.

For `O=C(O)c1ccc(NC(=S)Nc2nc(-c3ccc([N+](=O)[O-])cc3)cs2)cc1O`, which ΔTm is on record?
The ΔTm was 1.8 °C.

With `N#Cc1ccc(-c2csc(NC(=S)Nc3ccc(C(=O)O)c(O)c3)n2)cc1` as the compound, how does the ΔTm read?
Its ΔTm is 2.1 °C.

With `COc1cccc(-c2csc(NC(=S)Nc3ccc(C(=O)O)c(O)c3)n2)c1` as the compound, how does the ΔTm read?
Its ΔTm is 0.9 °C.

Which ΔTm does the source give for `O=C(O)c1ccc(NC(=S)Nc2nc(-c3cccc(O)c3)cs2)cc1O` here?
The ΔTm was 0.72 °C.

`CC(=O)Nc1ccc(-c2csc(NC(=S)Nc3ccc(C(=O)O)c(O)c3)n2)cc1` was tested. Which ΔTm did it give?
The ΔTm was 2.5 °C.

Which ΔTm does the source give for `CC(=O)Nc1cccc(-c2csc(NC(=S)Nc3ccc(C(=O)O)c(O)c3)n2)c1` here?
Its ΔTm is 1.5 °C.

How did the ΔTm turn out when `Cc1ccccc1-c1csc(NC(=S)Nc2ccc(C(=O)O)c(O)c2)n1` was run?
The ΔTm was 1.1 °C.

How did the ΔTm turn out when `N#Cc1ccc(-c2csc(NC(=S)Nc3ccc(C(=O)O)c(O)c3)n2)cc1F` was run?
The ΔTm was 1.8 °C.

How did the ΔTm turn out when `O=C(O)c1ccc(NC(=S)Nc2nc(-c3ccc(O)cc3)cs2)cc1O` was run?
Its ΔTm is 0.8 °C.

Which ΔTm does the source give for `Cc1cccc(-c2csc(NC(=S)Nc3ccc(C(=O)O)c(O)c3)n2)c1` here?
Its ΔTm is 1.2 °C.

`CCOC(=O)c1ccc(Nc2nc(-c3ccc(NC(C)=O)cc3)cs2)cc1O` was tested. Which ΔTm did it give?
The ΔTm was 0.12 °C.

Target: T1, NAD-dependent protein deacylase sirtuin-5, mitochondrial
Test: Stabilization of wild type human SIRT5 assessed as melting temperature at 100 uM by thermal shift assay
Method in brief: as §1
Target sequence in this assay (Q9NXA8 37-310 limits assumed): as above

Which Tm does the source give for `CC(=O)Nc1ccc(-c2csc(Nc3ccc(C(=O)O)c(O)c3)n2)cc1` here?
Its Tm is 52.8 °C.

With `Cc1ccc(C(=O)Nc2ccc(S(=O)(=O)O)c3cc(S(=O)(=O)O)cc(S(=O)(=O)O)c23)cc1NC(=O)c1cccc(NC(=O)Nc2cccc(C(=O)Nc3cc(C(=O)Nc4ccc(S(=O)(=O)O)c5cc(S(=O)(=O)O)cc(S(=O)(=O)O)c45)ccc3C)c2)c1` as the compound, how does the Tm read?
The Tm was 51 °C.
